# Source: PubChem BioAssay (several laboratories)
# STAT1 act – increases IFN-gamma driven STAT1 reporter signal | NIH 3T3 STAT1-luciferase reporter, luminescence; 100% = IFN-gamma alone, no compound | activation (% of control), % at 5.5 µM | actives 2.6% (n = 200,000) | AID 932;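 active = activation above the screen-wide mean activation plus 3 SD, cut at about 130% in these data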;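 note: raw ratio to IFN-gamma control signal so 100% means no change and 0% no light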
# STAT1 blocker – reduces IFN-gamma driven STAT1 reporter signal | NIH 3T3 STAT1-luciferase reporter, luminescence | inhibition, % at 5.5 µM | actives 0.35% (n = 200,000);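 active = inhibition above a set limit, the mean inhibition across all tested compounds plus 3 SD, cut at about 34% in these data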;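 note: 0% = IFN-gamma with DMSO and 100% = IFN-gamma with 300 µM nifuroxazide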
# STAT3 activator – activators of IL-6 induced STAT3 signaling. U3A cells, IL-6 STAT3-luciferase reporter, luminescence; 100% = signal with IL-6 EC80 alone. actives 0.91% (n = 190,000). activation (% of control), % at 5.6 µM. AID 871;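 active = activation above the screen-wide mean of compound activation plus 3 SD, cut at about 130% in these data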;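 note: 0% = background luminescence of wells with medium and substrate only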
#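 system = STAT3-luciferase reporter U3A cells | reagent = IL-6 stimulus at 33 ng/mL final | timing = 1 h compound pre-exposure, 6 h IL-6 stimulation, 37 °C | measured by = luminescence | evaluation = % activation versus median of IL-6-stimulated wells | control set = IL-6-only wells as 100% reference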
# STAT3 blocker – STAT3 signaling inhibition | inhibition, % at 5.5 µM | AID 862 | U3A cells, IL-6 STAT3-luciferase reporter, luminescence; host cell line lacks STAT1 | actives 0.89% (n = 190,000);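 active = inhibition above the mean inhibition across all screened compounds plus 3 SD, cut at about 44% in these data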;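 note: 0% = DMSO only wells and 100% = 100 µM nifuroxazide control wells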
# APP 5'UTR act – activates APP 5'UTR luciferase reporter; SH-SY5Y APP 5'UTR luciferase reporter, luminescence; zero percent = DMSO vehicle wells; activation, % at 2 µM; actives 1% (n = 190,000);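 active = activation above a set limit, based on mean plus 3 SD of controls, cut at about 140% in these data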
# NF-kB neuron act – NF-kB expression increase, human neuronal cells. NF-kB reporter expression; active compounds read high. actives 1.6% (n = 190,000). AID 1239. fold change at 12.5 µM; in the data active = fold change above about 3.3
# * marks the source's active call; other numbers are inactive results; nt = no result given. An excerpt weighted towards active compounds, which were near 4.9% of everything screened.
SMILES,STAT1 act,STAT1 blocker,STAT3 activator,STAT3 blocker,APP 5'UTR act,NF-kB neuron act
O=C(Nc1ccncc1)C1COc2ccccc2O1 (stereo not given),96,4,90,16,-6,1
COc1ccc(/C=N/NC(=O)c2ccoc2C)cc1OC,132*,-36,95,4,26,1.6
Clc1ccc(COc2cccc(CNCc3ccncc3)c2)cc1,82,19,85,22,0,nt
O=C(/C=C/c1ccco1)c1ccc(O)cc1,99,2,97,12,79,3.3*
CS(=O)c1ccccc1-c1nc(-c2cccc(Cl)c2)no1 (stereo not given),118,-20,85,20,3,1.4
Cn1c(=NC(=O)c2ccco2)sc2ccccc21,119,-19,117,-10,156*,4.6*
COC(=O)c1ccsc1-n1cc(C#N)c(=O)n(C)c1=O,106,-6,101,4,-10,1.3
O=C(O)CCC(=O)N1CCc2cc(S(=O)(=O)N(CCc3ccccc3)Cc3ccccc3)ccc21,100,0,104,3,16,1.1
COc1ccc(NC(=O)NC23CC4(C)CC(C)(CC(C)(C4)C2)C3)cc1OC,109,-10,114,-17,7,0.97
CN(C)c1ccc(/C=C2/SC(=O)N(CCN=C3NS(=O)(=O)c4ccccc43)C2=O)cc1,133*,-37,110,-17,35,1.4
N/C(=N\OC(=O)C(c1ccccc1)c1ccccc1)c1ccccn1,105,-2,105,-4,15,1.6
Cc1ccc2cc(CCNC(=O)c3cccs3)c(=O)[nH]c2c1,139*,-43,100,0,127,2.2
CC(C)(O)C(=O)N=Nc1c(O)[nH]c2ccccc12,115,-17,108,-6,46,1.5
O=C1N2CCCc3cccc(c32)C12Nc1ccccc1S2 (stereo not given),99,1,135*,-35,-4,0.84
Cc1ccc(-c2nc3ccccn3c2C=O)cc1,132*,-37,107,0,58,3.1
CCOC(=O)/C=C/C(=O)Nc1nccs1,71,31,97,2,-5,1.2
O=C(/C=C/c1ccccc1)Nc1cccc(C(=O)O)c1,11,96*,10,107*,-64,5.1*
Cc1ccc(NC(=O)Nc2ccccc2CC[N+](=O)[O-])cc1,102,-3,133*,-30,19,1.2
CC(Oc1ccc(Cl)cc1Cl)C(=O)NNC(=O)C(=O)N1CCCCC1 (stereo not given),106,-7,107,-11,16,1.3
NC(=O)c1c(NC(=O)c2cccnc2)sc2c1CCCC2,134*,-38,80,31,28,1.8
CCO[C@@H]1OC(C(=O)N2CCOCC2)=C[C@H](c2coc3ccccc3c2=O)[C@H]1CCCO,100,2,nt,nt,8,1.4
O=C(N/N=C/C(Br)=C/c1ccccc1)c1cccs1,148*,-55,90,15,147*,7.5*
CCOC(=O)C1=C(C)n2c(s/c(=C/c3cccc([N+](=O)[O-])c3)c2=O)=NC1c1ccc(O)c(OC)c1 (stereo not given),101,-1,107,-2,2,6.8*
COc1cccc(C(=O)Nc2nnc(-c3cccs3)s2)c1,102,-2,52,58*,56,3.3
CCC(Sc1nc(-c2ccccc2)c(C#N)c(=O)[nH]1)C(=O)Nc1nnc(C)s1 (stereo not given),97,4,91,21,11,1
SMILES,STAT1 act,STAT1 blocker,STAT3 activator,STAT3 blocker,APP 5'UTR act,NF-kB neuron act
COCCn1c(SCC(=O)NCCc2ccc(OC)c(OC)c2)nc2c([nH]c3ccccc32)c1=O,89,11,135*,-38,-5,1.4
C/C(=N\NC(=O)c1ccccn1)c1ccc(C(=O)O)s1,133*,-37,99,7,64,1.1
CCCC(=O)N1CCN(c2ccc(NC(=O)c3cccs3)cc2Cl)CC1,89,12,97,9,-3,0.75
Clc1ccc(-c2cc(COc3ccccc3)on2)cc1,132*,-35,93,11,42,1.9
COc1cccc(C(=O)Nc2ccccc2F)c1,132*,-33,92,12,19,1.9
O=C1/C(=C/Nc2ccc3c(c2)OCO3)CCc2ccccc21,46,59*,21,93*,153*,2.2
Cc1ccc(NC(=O)c2cc(-c3cccs3)on2)cc1C,146*,-52,100,9,5,2.2
CNCc1nc2ccccc2[nH]1,104,-4,101,1,-17,1
COC(=O)C1=C(CN2CCc3ccccc32)NC(=O)NC1c1cc(C)ccc1C (stereo not given),87,15,112,-11,2,0.89
C(=N\Nc1nc(-c2ccccc2)cs1)/c1ccncc1,149*,-56,97,6,92,2.9
CCCc1ccc(OC(=O)c2cccs2)cc1,102,-2,97,4,6,1.2
O=C(CN1C(=O)c2ccccc2S1(=O)=O)c1ccccc1,44,62*,50,65*,-3,0.15
CN(C)CCCN1C(=O)c2cccc3c([N+](=O)[O-])ccc(c23)C1=O,143*,-48,109,-5,-80,4.3*
Cc1nc2sc(-c3ccccc3)cc2c(=O)n1-n1cccc1,145*,-49,101,5,142*,1.1
Fc1ccc(C2c3[nH]c4ccccc4c3CCN2Cc2ccoc2)cc1 (stereo not given),100,-1,115,-13,0,1.1
COc1ccc(N/C=C2\CCc3ccccc3C2=O)cc1,28,76*,25,90*,156*,1.8
O=C(Nc1cnc2ccccc2c1)N1CCCCC1,135*,-36,104,2,86,2.2
Cc1cccc2c(N=Nc3ccc(S(=O)(=O)Nc4ccc(Cl)cc4)cc3[N+](=O)[O-])c(O)[nH]c12,92,8,87,20,12,0.95
CCc1ccc2c(c1)/C(=N/OC)C(=O)N2,100,0,89,11,1,1.1
O=C(CCN1CCOCC1)NNC(=S)NC(=O)c1ccc(Br)cc1,109,-9,95,14,1,1
CCN(CC(=O)Nc1ccc2c(c1)OCCO2)C(=O)/C=C/c1ccccc1,109,-11,111,-12,-9,1.6
Cc1cccc(Nc2nn3c(=O)c4ccccc4nc3s2)c1,132*,-35,102,0,69,1.9
Cc1cc(NC(=O)c2ccc(-c3ccccc3F)o2)no1,144*,-50,99,5,58,2
C/C(=N\NC(=O)c1cc(C)[nH]n1)c1cccs1,106,-8,75,33,114,2.9
O=C(NCCc1ccccc1)C(=O)Nc1ccc2c(c1)OCCO2,115,-18,103,3,38,2.1
Cc1ccc(C=Nc2ccccc2C(N)=O)o1,135*,-39,97,3,76,1
COc1cc(OC)c(OC)cc1/C=C1\CCC(C2CCCC2)C1=O (stereo not given),91,8,102,-1,8,1.3
